Values after ≈ are worked out from the molar mass of the structure shown.
Tests used:
Format in all cases: functional
[1] = test system: Klebsiella pneumoniae; assay: Antimicrobial activity against Klebsiella pneumoniae 2878 strain expressing beta-lactamase VIM-19 by microdilution method in presence of 4 ug/ml Tazobactam
Outline: (§1)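 Clinical isolates from intensive care patients. MICs by dilution on Mueller-Hinton agar, inoculum 10^4 CFU per spot, read after growth and interpreted by CA-SFM guidelines. Where the line names an inhibitor, it was held at a fixed level: clavulanic acid 2 μg/ml, tazobactam 4 μg/ml, or EDTA 0.4 mM.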

[2] = test system: Escherichia coli; assay: Antimicrobial activity against Escherichia coli harbouring plasmidBK-CMV expressing beta-lactamase VIM-19 […] in presence of 4 ug/ml Tazobactam
[3] = test system: Escherichia coli; assay: Antimicrobial activity against Escherichia coli DH5alpha 2878 transformant expressing beta-lactamase VIM-19 by microdilution method
Outline: (§2)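 MIC by dilution on Mueller-Hinton agar, inoculum 10^4 CFU per spot, interpreted by CA-SFM guidelines. Inhibitor combinations where tested: clavulanic acid 2 μg/ml, tazobactam 4 μg/ml, EDTA 0.4 mM. Transconjugants came from rifampin-resistant E. coli C600 selected on rifampin 300 μg/ml plus cefotaxime 0.5 μg/ml. Transformants came from electroporation into E. coli DH5α selected on cefotaxime 0.5 μg/ml.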

[4] = test system: Providencia stuartii; assay: Antimicrobial activity against Providencia stuartii 6858 strain expressing beta-lactamase VIM-19 by microdilution method in presence of 4 ug/ml Tazobactam; outline: as §1
[5] = test system: Klebsiella pneumoniae; assay: Antimicrobial activity against Klebsiella pneumoniae 2878 strain expressing beta-lactamase VIM-19 by microdilution method; outline: as §1
[6] = test system: Escherichia coli; assay: Antimicrobial activity against Escherichia coli 2603 strain expressing beta-lactamase VIM-19 […] in presence of 4 ug/ml Tazobactam
[7] = test system: Escherichia coli; assay: Antimicrobial activity against Escherichia coli DH5alpha harbouring plasmid BK-VIM-19 expressing beta-lactamase VIM-19 by microdilution method in presence of 4 ug/ml Tazobactam; outline: as §2
[8] = test system: Providencia stuartii; assay: Antimicrobial activity against Providencia stuartii 6858 strain expressing beta-lactamase VIM-19 by microdilution method; outline: as §1
[9] = test system: Escherichia coli; assay: Antimicrobial activity against Escherichia coli 138 expressing beta-lactamase VIM-19 by microdilution method in presence of 4 ug/ml Tazobactam; outline: as §2
[10] = test system: Escherichia coli; assay: Antimicrobial activity against Escherichia coli C600 2878 transconjugate expressing beta-lactamase VIM-19 by microdilution method; outline: as §2
[11] = test system: Klebsiella pneumoniae; assay: Antimicrobial activity against Klebsiella pneumoniae 6828 strain expressing beta-lactamase VIM-19 […] in presence of 4 ug/ml Tazobactam
[12] = test system: Escherichia coli; assay: Antimicrobial activity against Escherichia coli 138 expressing beta-lactamase VIM-19 by microdilution method; outline: as §1
[13] = test system: Escherichia coli; assay: Antimicrobial activity against Escherichia coli DH5alpha 2878 transformant expressing beta-lactamase VIM-19 […] in presence of 4 ug/ml Tazobactam
[14] = test system: Escherichia coli; assay: Antimicrobial activity against Escherichia coli C600 2878 transconjugate expressing beta-lactamase VIM-19 by microdilution method in presence of 4 ug/ml Tazobactam; outline: as §2
[15] = test system: Klebsiella pneumoniae; assay: Antimicrobial activity against Klebsiella pneumoniae 6828 strain expressing beta-lactamase VIM-19 by microdilution method; outline: as §1
[16] = test system: Escherichia coli; assay: Antimicrobial activity against Escherichia coli DH5alpha harbouring plasmid BK-VIM-19 expressing beta-lactamase VIM-19 by microdilution method; outline: as §2
[17] = test system: Escherichia coli; assay: Antimicrobial activity against Escherichia coli 2603 strain expressing beta-lactamase VIM-19 by microdilution method; outline: as §1
[18] = test system: Escherichia coli; assay: Antimicrobial activity against Escherichia coli harbouring plasmid BK-CMV expressing beta-lactamase VIM-19 by microdilution method; outline: as §2
[19] = test system: Escherichia coli; assay: Antimicrobial activity against Escherichia coli DH5alpha 2878 transformant expressing beta-lactamase VIM-19 by microdilution method in presence of 0.4 mM EDTA; outline: as §2
[20] = test system: Escherichia coli; assay: Antimicrobial activity against Escherichia coli 138 expressing beta-lactamase VIM-19 by microdilution method in presence of 0.4 mM EDTA; outline: as §2
[21] = test system: Klebsiella pneumoniae; assay: Antimicrobial activity against Klebsiella pneumoniae 2878 strain expressing beta-lactamase VIM-19 […] in presence of 0.4 mM EDTA
[22] = test system: Klebsiella pneumoniae; assay: Antimicrobial activity against Klebsiella pneumoniae 6828 strain expressing beta-lactamase VIM-19 by microdilution method in presence of 0.4 mM EDTA; outline: as §1
[23] = test system: Escherichia coli; assay: Antimicrobial activity against Escherichia coli 2603 strain expressing beta-lactamase VIM-19 by microdilution method in presence of 0.4 mM EDTA; outline: as §1
[24] = test system: Escherichia coli; assay: Antimicrobial activity against Escherichia coli C600 2878 transconjugate expressing beta-lactamase VIM-19 by microdilution method in presence of 0.4 mM EDTA
Outline: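 Rifampin-resistant E. coli C600 recipient mated with the clinical strain. Transconjugants were selected on agar with rifampin 300 μg/ml plus cefotaxime 0.5 μg/ml. MICs by dilution on Mueller-Hinton agar, inoculum 10^4 CFU per spot, CA-SFM interpretation. Inhibitor at a fixed level: clavulanic acid 2 μg/ml or EDTA 0.4 mM.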

[25] = test system: Providencia stuartii; assay: Antimicrobial activity against Providencia stuartii 6858 strain expressing beta-lactamase VIM-19 by microdilution method in presence of 0.4 mM EDTA; outline: as §1
[26] = test system: Escherichia coli; assay: Antimicrobial activity against Escherichia coli DH5alpha harbouring plasmid BK-VIM-19 expressing beta-lactamase VIM-19 by microdilution method in presence of 0.4 mM EDTA; outline: as §2
[27] = test system: Escherichia coli; assay: Antimicrobial activity against Escherichia coli harbouring plasmidBK-CMV expressing beta-lactamase VIM-19 […] in presence of 0.4 mM EDTA

Structure (SMILES): CCN1CCN(C(=O)N[C@@H](C(=O)N[C@@H]2C(=O)N3[C@@H]2SC(C)(C)[C@@H]3C(=O)O)c2ccccc2)C(=O)C1=O [PIPERACILLIN]
- MIC [1]: 2050 µg/mL
- MIC [2]: 2 µg/mL
- MIC [3]: 1020 µg/mL (≈ 1980 µM)
- MIC [4]: 256 µg/mL
- MIC [5]: 2050 µg/mL (≈ 3960 µM)
- MIC [6]: 1020 µg/mL
- MIC [7]: 512 µg/mL
- MIC [8]: 256 µg/mL (≈ 495 µM)
- MIC [9]: 2050 µg/mL
- MIC [10]: 512 µg/mL (≈ 989 µM)
- MIC [11]: 1020 µg/mL
- MIC [12]: > 2050 µg/mL
- MIC [13]: 1020 µg/mL
- MIC [14]: 512 µg/mL
- MIC [15]: 1020 µg/mL (≈ 1980 µM)
- MIC [16]: 512 µg/mL (≈ 989 µM)
- MIC [17]: > 2050 µg/mL
- MIC [18]: 2 µg/mL (≈ 3.86 µM)

Structure (SMILES): C[C@H]1[C@H](NC(=O)/C(=N\OC(C)(C)C(=O)O)c2csc(N)n2)C(=O)N1S(=O)(=O)O [AZTREONAM]
- MIC [19]: 16 µg/mL
- MIC [3]: 16 µg/mL (≈ 36.7 µM)
- MIC [20]: 128 µg/mL
- MIC [21]: 16 µg/mL
- MIC [5]: 16 µg/mL (≈ 36.7 µM)
- MIC [8]: 2 µg/mL (≈ 4.59 µM)
- MIC [22]: 8 µg/mL
- MIC [12]: 128 µg/mL (≈ 294 µM)
- MIC [23]: 64 µg/mL
- MIC [24]: 4 µg/mL
- MIC [15]: 8 µg/mL (≈ 18.4 µM)
- MIC [17]: 64 µg/mL (≈ 147 µM)

Structure (SMILES): CO/N=C(\C(=O)N[C@@H]1C(=O)N2C(C(=O)O)=C(COC(C)=O)CS[C@H]12)c1csc(N)n1 [CEFOTAXIME]
- MIC [19]: 1 µg/mL
- MIC [3]: 256 µg/mL (≈ 562 µM)
- MIC [20]: 32 µg/mL
- MIC [21]: 4 µg/mL
- MIC [5]: 256 µg/mL (≈ 562 µM)
- MIC [8]: 128 µg/mL (≈ 281 µM)
- MIC [25]: 2 µg/mL
- MIC [10]: 64 µg/mL (≈ 141 µM)
- MIC [22]: 4 µg/mL
- MIC [12]: 512 µg/mL (≈ 1120 µM)
- MIC [23]: 4 µg/mL
- MIC [24]: 1 µg/mL
- MIC [15]: 128 µg/mL (≈ 281 µM)
- MIC [26]: 0.06 µg/mL
- MIC [16]: 128 µg/mL (≈ 281 µM)
- MIC [17]: 256 µg/mL (≈ 562 µM)
- MIC [27]: 0.06 µg/mL
- MIC [18]: 0.06 µg/mL (≈ 0.132 µM)

Source: ChEMBL document CHEMBL1212777, “Novel VIM metallo-beta-lactamase variant from clinical isolates of Enterobacteriaceae from Algeria” (2010)
